Laboratory results: ChEMBL document CHEMBL3102827, “Permeability and conjugative metabolism of flaxseed lignans by Caco-2 human intestinal cells” (J Nat Prod, 2014)

What was measured:
[1] = Stability in HBSS after 48 hrs; format: physicochemical; details: read-out: Stability
Procedure, shortened: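 Lignans kept in test medium in wells without cells for up to 48 h. Remaining compound was measured to judge stability.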

Caco-2 [2] = assay: (§1) Apparent permeability across apical to basolateral side in human Caco2 cells after 2 hrs by HPLC analysis; format: ADME, cell-based; details: caco-2, 2 h, BLD = below limit of detection
Procedure, shortened: (§2)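 Caco-2 (passages 41−54, DMEM/10% FBS/1% NEAA) grown 21 days on polyester Transwells (0.4 μm pore). Cells washed with HBSS/10 mM HEPES pH 7.4 and equilibrated 30 min at 37 °C; lignan at 100 μM added to apical or basolateral side, 2 h at 37 °C. Both compartments sampled and quantified by HPLC. Papp = (dQ/dt)/(Am·C0). Integrity checked by TEER and Lucifer yellow. Transport linear to 2 h.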

[3] = Drug metabolism in human Caco2 cells assessed as compound glucuronidation/sulfation at 100 uM after 48 hrs by HPLC analysis; format: ADME, cell-based; details: Caco-2 cells, read-out: Drug metabolism
Procedure, shortened: (§3)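 Caco-2 grown 21 days in 24-well plates, washed with HBSS/HEPES pH 7.4, then given 100 μM lignan in DMEM in triplicate at 37 °C. Supernatant and cells taken at 0, 2, 4, 6, 12, 24 and 48 h. Samples hydrolysed with H. pomatia β-glucuronidase/sulfatase H-5 (0.66 mg in 0.1 M acetate pH 5.0, 37 °C, 2 h), acetonitrile-precipitated and analysed by HPLC. Conjugate = total minus free, relative to a zero-time control.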

Caco-2 [4] = assay: (§4) Apparent permeability across basolateral to apical side in human Caco2 cells after 2 hrs by HPLC analysis; format: ADME, cell-based; details: caco-2, 2 h, BLD = below limit of detection; procedure, shortened: as §2
[5] = Efflux ratio of permeability from basolateral to apical side over apical to basolateral side in human Caco2 cells after 2 hrs by HPLC analysis; format: ADME, cell-based; details: Caco-2
Procedure, shortened: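 Efflux ratio taken as Papp B→A over Papp A→B. Papp comes from 2 h bidirectional transport of 100 μM lignan across 21-day Caco-2 monolayers on Transwells in HBSS/10 mM HEPES pH 7.4 at 37 °C, with HPLC quantitation of both compartments. TEER and Lucifer yellow used to confirm monolayer integrity.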

[6] = as §1; format: ADME, cell-based, Caco-2; details: Caco-2; procedure, shortened: as §2
[7] = as §4; format: ADME, cell-based, Caco-2; details: Caco-2; procedure, shortened: as §2
[8] = Activity at Helix pomatia beta-glucuronidase/sulfatase type H-5 in compound-treated human Caco2 cell lysate assessed as formation of glucuronidase/sulfatase-sensitive conjugates at 100 uM after 12 hrs by HPLC analysis; format: ADME, cell-based; details: caco-2, 12 h; procedure, shortened: as §3

remaining at 48 h [1]	Papp (Caco-2 [2])	metabolised at 48 h, 100 µM [3]	Papp (Caco-2 [4])	efflux ratio at 2 h [5]	Papp A→B at 2 h [6]	Papp B→A at 2 h [7]	Drug metabolism [8]	Structure (SMILES)
> 95%	BLD	< 3%	BLD					COc1cc(C[C@@H](CO[C@@H]2O[C@H](CO)[C@@H](O)[C@H](O)[C@H]2O)[C@H](CO[C@@H]2O[C@H](CO)[C@@H](O)[C@H](O)[C@H]2O)Cc2ccc(O)c(OC)c2)ccc1O
> 95%				1.2	8 ×10⁻⁶ cm/s	9.5 ×10⁻⁶ cm/s		COc1cc(C[C@@H](CO)[C@H](CO)Cc2ccc(O)c(OC)c2)ccc1O [(+)-SECOISOLARICIRESINOL]
> 95%				1.2	7.7 ×10⁻⁶ cm/s	8.9 ×10⁻⁶ cm/s		OC[C@H](Cc1cccc(O)c1)[C@H](CO)Cc1cccc(O)c1 [ENTERODIOL]
> 95%				0.8	13.7 ×10⁻⁶ cm/s	10.6 ×10⁻⁶ cm/s	Active	O=C1OC[C@H](Cc2cccc(O)c2)[C@H]1Cc1cccc(O)c1 (relative stereo) [ENTEROLACTONE]
